Experimental data from ChEMBL document CHEMBL1127661, “Synthesis of 2-methyl-(Z)-4-(phenylimino)naphth[2,3-d]oxazol-9-one , a monoimine quinone with selective cytotoxicity toward cancer cells” (1994).

Tests used:
Tumor Cell line [1] = assay: In vitro inhibition of cell growth; format: functional, Homo sapiens
Tumor Cell line [2] = assay: Concentration which reduces cell growth to level at the start of the experiment was reported as the mean graph medium for all the cell lines tested in vitro conditions; format: functional, Homo sapiens
Method in brief: (§1)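 NCI in vitro screen covering about 60 human cell lines from eight solid tumour types and leukaemia. Results were derived from dose-response curves. TGI is the concentration that holds cell growth at the level present at the start of the experiment. Values are given as log molar concentration. The mean graph midpoint (MG-MID) is the average across all cell lines tested, with a range of TGI values.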

Hs-578T [3] = assay: In vitro tumor cell growth inhibition was reported as the concentration that reduces HS 578T breast cancer cell growth to level at the start experiment.; format: functional, Homo sapiens; method in brief: as §1
MDA-MB-435 [4] = assay: In vitro tumor cell growth inhibition was reported as the concentration that reduces MDA-MB-435 breast cancer cell growth to 50% of level at the start experiment.; format: functional; settings: Homo sapiens, read-out: Log LC50 (the source's name) (converted)
Method in brief: (§2)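 Tested in the NCI in vitro anticancer screen, which covers about 60 human cell lines from eight solid-tumour types and leukaemia. Values were read from dose-response curves as log molar concentration. The endpoint is the concentration that reduces cell growth to 50% of the level at the start of the experiment (LC50).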

T47D [5] = assay: In vitro tumor cell growth inhibition was reported as the concentration that reduces T-47D breast cancer cell growth to level at the start experiment.; format: functional, Homo sapiens; method in brief: as §1
Hs-578T [6] = assay: In vitro tumor cell growth inhibition was reported as the concentration that reduces HS 578T breast cancer cell growth to 50% of level at the start experiment.; format: functional; settings: Homo sapiens, read-out: Log LC50 (the source's name) (converted); method in brief: as §2
MCF7 [7] = assay: In vitro tumor cell growth inhibition was reported as the concentration that reduces MCF-7 breast cancer cell growth to 50% of level at the start experiment.; format: functional; settings: Homo sapiens, read-out: Log LC50 (the source's name) (converted); method in brief: as §2
MCF7 [8] = assay: In vitro tumor cell growth inhibition was reported as the concentration that reduces MCF-7 breast cancer cell growth to level at the start experiment.; format: functional, Homo sapiens; method in brief: as §1
SK-MEL-2 [9] = assay: In vitro tumor cell growth inhibition was reported as the concentration that reduces SK-MEL-2 melanoma cell growth to level at the start experiment.; format: functional, Homo sapiens; method in brief: as §1
BT-549 [10] = assay: In vitro tumor cell growth inhibition was reported as the concentration that reduces BT-549 breast cancer cell growth to level at the start experiment.; format: functional, Homo sapiens; method in brief: as §1
M14 [11] = assay: In vitro tumor cell growth inhibition was reported as the concentration that reduces M14 melanoma cell growth to level at the start experiment.; format: functional, Homo sapiens; method in brief: as §1
BT-549 [12] = assay: In vitro tumor cell growth inhibition was reported as the concentration that reduces BT-549 breast cancer cell growth to 50% of level at the start experiment.; format: functional; settings: Homo sapiens, read-out: Log LC50 (the source's name) (converted); method in brief: as §2
SK-MEL-2 [13] = assay: In vitro tumor cell growth inhibition was reported as the concentration that reduces SK-MEL-2 melanoma cell growth to 50% of level at the start experiment.; format: functional; settings: Homo sapiens, read-out: Log LC50 (the source's name) (converted); method in brief: as §2
Malme-3M [14] = assay: In vitro tumor cell growth inhibition was reported as the concentration that reduces MALME-3M melanoma cell growth to level at the start experiment.; format: functional, Homo sapiens; method in brief: as §1
M14 [15] = assay: In vitro tumor cell growth inhibition was reported as the concentration that reduces M14 melanoma cell growth to 50% of level at the start experiment.; format: functional; settings: Homo sapiens, read-out: Log LC50 (the source's name) (converted); method in brief: as §2
MDA-MB-435 [16] = assay: In vitro tumor cell growth inhibition was reported as the concentration that reduces MDA-MB-435 breast cancer cell growth to level at the start experiment.; format: functional, Homo sapiens; method in brief: as §1
SK-MEL-5 [17] = assay: In vitro tumor cell growth inhibition was reported as the concentration that reduces SK-MEL-5 melanoma cell growth to level at the start experiment.; format: functional, Homo sapiens; method in brief: as §1
LOX IMVI [18] = assay: In vitro tumor cell growth inhibition was reported as the concentration that reduces LOXIMVI melanoma cell growth to 50% of level at the start experiment.; format: functional; settings: Homo sapiens, read-out: Log LC50 (the source's name) (converted); method in brief: as §2
MDA-N [19] = assay: In vitro tumor cell growth inhibition was reported as the concentration that reduces MDA-N breast cancer cell growth to level at the start experiment.; format: functional, Homo sapiens; method in brief: as §1
T47D [20] = assay: In vitro tumor cell growth inhibition was reported as the concentration that reduces T-47D breast cancer cell growth to 50% of level at the start experiment.; format: functional; settings: Homo sapiens, read-out: Log LC50 (the source's name) (converted); method in brief: as §2
LOX IMVI [21] = assay: In vitro tumor cell growth inhibition was reported as the concentration that reduces LOXIMVI melanoma cell growth to level at the start experiment.; format: functional, Homo sapiens; method in brief: as §1
MDA-MB-231 [22] = assay: In vitro tumor cell growth inhibition was reported as the concentration that reduces MDA-MB-231/ATCC breast cancer cell growth to 50% of level at the start experiment..; format: functional; settings: Homo sapiens, read-out: Log LC50 (the source's name) (converted); method in brief: as §2
Malme-3M [23] = assay: In vitro tumor cell growth inhibition was reported as the concentration that reduces MALME-3M melanoma cell growth to 50% of level at the start experiment.; format: functional; settings: Homo sapiens, read-out: Log LC50 (the source's name) (converted); method in brief: as §2
MDA-N [24] = assay: In vitro tumor cell growth inhibition was reported as the concentration that reduces MDA-N breast cancer cell growth to 50% of level at the start experiment.; format: functional; settings: Homo sapiens, read-out: Log LC50 (the source's name) (converted); method in brief: as §2
SK-MEL-5 [25] = assay: In vitro tumor cell growth inhibition was reported as the concentration that reduces SK-MEL-5 melanoma cell growth to 50% of level at the start experiment.; format: functional; settings: Homo sapiens, read-out: Log LC50 (the source's name) (converted); method in brief: as §2
MDA-MB-231 [26] = assay: In vitro tumor cell growth inhibition was reported as the concentration that reduces MDA-MB-231/ATCC breast cancer cell growth to level at the start experiment.; format: functional, Homo sapiens; method in brief: as §1

## Cc1nc2c(o1)/C(=N\c1ccccc1)c1ccccc1C2=O
Tumor Cell line [1]
  Range: 1.44
Tumor Cell line [2]
  Log concentration: -4.62

## Cc1nc2c(o1)C(=O)c1ccccc1/C2=N/c1ccccc1
Hs-578T [3]
  Log concentration: -5.3
MDA-MB-435 [4]
  CC50: 3.16 µM
T47D [5]
  Log concentration: -5.1
Hs-578T [6]
  CC50: > 100 µM
MCF7 [7]
  CC50: > 100 µM
MCF7 [8]
  Log concentration: -5.3
SK-MEL-2 [9]
  Log concentration: -5.6
Tumor Cell line [1]
  Range: 2.02
BT-549 [10]
  Log concentration: -5.5
M14 [11]
  Log concentration: -5.9
BT-549 [12]
  CC50: 6.31 µM
SK-MEL-2 [13]
  CC50: 6.31 µM
Malme-3M [14]
  Log concentration: -5.6
M14 [15]
  CC50: 3.98 µM
MDA-MB-435 [16]
  Log concentration: -6
SK-MEL-5 [17]
  Log concentration: -5.6
LOX IMVI [18]
  CC50: 6.31 µM
MDA-N [19]
  Log concentration: -6
T47D [20]
  CC50: > 100 µM
LOX IMVI [21]
  Log concentration: -5.6
Tumor Cell line [2]
  Log concentration: -5.13
MDA-MB-231 [22]
  CC50: > 100 µM
Malme-3M [23]
  CC50: 5.01 µM
MDA-N [24]
  CC50: 3.16 µM
SK-MEL-5 [25]
  CC50: 5.01 µM
MDA-MB-231 [26]
  Log concentration: -4.7

## Cc1nc2c(o1)/C(=N\c1ccccc1)c1ccccc1/C2=N/c1ccccc1
Tumor Cell line [1]
  Range: 0.49
Tumor Cell line [2]
  Log concentration: -4.02
